Compound activity (PubChem BioAssay)
M1 ag: activates human CHRM1 receptor. P11229. CHO-K1 hM1, Fluo-8 calcium fluorescence, agonist mode; 0% DMSO, 100% acetylcholine EC100. activation, % at 3 µM. 360,000 compounds, 0.33% hits;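 active = activation above the run's mean compound activation plus 3 SD, cut at about 16% in these data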;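 note: peak over basal fluorescence ratio within a 140 s kinetic read after compound addition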
Target sequence (P11229 whole entry, looked up): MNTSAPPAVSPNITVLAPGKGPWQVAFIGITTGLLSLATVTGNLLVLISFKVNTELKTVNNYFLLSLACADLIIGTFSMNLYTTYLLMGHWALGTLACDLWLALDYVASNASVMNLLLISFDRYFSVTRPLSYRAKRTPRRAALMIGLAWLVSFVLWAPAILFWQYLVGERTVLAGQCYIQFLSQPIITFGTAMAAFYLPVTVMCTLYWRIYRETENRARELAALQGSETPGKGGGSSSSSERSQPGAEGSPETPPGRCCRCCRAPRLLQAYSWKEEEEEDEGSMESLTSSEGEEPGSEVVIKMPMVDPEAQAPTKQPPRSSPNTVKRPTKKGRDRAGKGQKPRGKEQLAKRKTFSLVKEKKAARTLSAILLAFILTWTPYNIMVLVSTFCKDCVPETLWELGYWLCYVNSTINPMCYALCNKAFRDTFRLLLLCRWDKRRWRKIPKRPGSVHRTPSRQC
M5 antag: CHRM5 antagonism in calcium assay; 360,000 compounds, 0.59% hits; CHO-hM5 cells, Fluo-8 calcium fluorescence, ACh EC80; P08912; inhibition, % at 3 µM;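 active = inhibition above a per-plate cutoff, the mean of that plate's test compounds plus 3 SD, cut at about 27% in these data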;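 note: 0% = acetylcholine EC80 with DMSO and 100% = DMSO without agonist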
M1 PAM: potentiates human M1 receptor response to acetylcholine | CHO-K1 hM1, Fluo-8 calcium fluorescence, ACh EC20; 0% = ACh EC20, 100% = maximal ACh | activation, % at 3 µM | 360,000 compounds, 0.088% hits | AID 588819; in the data active = activation above about 19%, passing the limit was not always enough
M5 ag: CHRM5 agonism in calcium assay; P08912; CHO-K1 hM5 cells, Fluo-8 calcium fluorescence; 0% DMSO wells, 100% maximal acetylcholine response; activation, % at 3 µM; 360,000 compounds, 0.19% hits;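 active = activation above the run's mean over test compounds plus 3 SD, cut at about 23% in these data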;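 note: signal is peak over basal fluorescence ratio across the kinetic read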
CHRM5 PAM: CHRM5 positive allosteric modulation; CHO-K1 hM5, Fluo-8 calcium, ACh EC20 PAM; 0% = ACh EC20, 100% = ACh EC100; activation, % at 3 µM; P08912; AID 624038; 360,000 compounds, 0.3% hits;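 active = activation above the run cutoff, the mean activation of all test compounds plus 3 SD, cut at about 18% in these data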
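system = human M5 receptor in CHO-K1 cells | reagent = EC20 acetylcholine as agonist stimulus | compound dosing = single-point, 3 µM nominal | incubation = Fluo-8 loading 80 min at 37 °C plus 30 min room temperature | detection = Fluo-8 calcium dye fluorescence, kinetic read | benchmarks = low control EC20 acetylcholine (0%), high control EC100 acetylcholine (100%)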
M1 antag: antagonists of human M1 muscarinic receptor; inhibition, % at 3 µM; AID 588852; 360,000 compounds, 1.3% hits; P11229; CHO-K1 hM1, Fluo-8 calcium fluorescence, ACh EC80 antagonist;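 active = percent inhibition above its own plate's cutoff, namely the mean of that plate's compound wells plus 3 SD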;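 note: peak over basal fluorescence ratio during 140 s after agonist addition; 0% = ACh EC80 plus DMSO and 100% = DMSO alone without agonist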
* marks the source's active call; other numbers are inactive results; · = no result shown; ! = repeats disagree. An excerpt weighted towards active compounds, which were near 2% of everything screened.

SMILES | M1 ag | M5 antag | M1 PAM | M5 ag | CHRM5 PAM | M1 antag
O=C1Nc2ccccc2-n2nnnc2C1N1CCN(c2ccc(C(F)(F)F)cc2[N+](=O)[O-])CC1 (centres undefined) | · | 7.5 | · | 23.7* | 2.2 | ·
O=C1NC[C@H](CCCCN2CCN(CCc3ccccc3)C(=O)C2=O)N(CCC2CCCCC2)C1=O | · | 10.2 | · | 0.2 | -8.7 | ·
OC[C@@H]1CN(Cc2ccncc2)C[C@H](n2cnc3c(NCc4ccncc4)ncnc32)O1 | 0.6 | 4.3 | 1.8 | 2.4 | -3.2 | -3.5
CCSc1nnc(NC(=O)CSc2nncc(=O)n2N)s1 | -2.2 | 14.6 | 3.4 | 5.6 | 5.6 | -0.5
COc1ccc(OC)c(NC(=O)C2(C)CCN2C(=O)Cc2ccc(Cl)cc2Cl)c1 (centres undefined) | -3.7 | -15.1 | 7.2 | -0.6 | 2.0 | -14.2
CCCCOc1ccc(Br)cc1/C(C)=N/NC1=NCCN1 | -4.4 | 16.6 | -22.1 | -5.3 | -17.7 | 72.6*
O=C(CN1CCC(N2CCCCC2)CC1)N1CCCc2ccccc21 | -5.0 | 3.0 | -0.6 | -0.3 | -1.1 | 3.7
C[C@@H](CO)NC(=O)c1[nH]cnc1C(=O)Nc1cccc(Cl)c1 | 0.6 | -6.7 | 3.6 | -0.3 | 0.7 | -6.6
CN(C)Cc1ccccc1Sc1ccc(O)cc1O | 18.3* | -2.6 | 3.4 | -3.4 | 7.8 | -12.0
COc1ccc2[nH]c(=O)c(CN(Cc3cccs3)S(=O)(=O)c3c(C)ccc4nsnc34)cc2c1 | 1.0 | 25.5 | -14.0 | 4.1 | -17.3 | 44.5*
O=C(NCc1ccccc1)C(c1ccc(-c2ccccc2)cc1)N1CCN(c2ccccc2F)CC1 (centres undefined) | · | 2.9 | · | -0.2 | -3.7 | ·
O=C(Nc1ccc([N+](=O)[O-])cc1)Nc1ccc(OC(F)F)c(Cl)c1 | 1.1 | 32.7* | -15.0 | 8.1 | -19.4 | 40.2*
CC(CN1CCOCC1)OC(=O)C(C)(c1ccccc1)c1ccccc1 (centres undefined) | -6.7 | 9.3 | -18.7 | -13.5 | -19.9 | 17.5
CCN1C(=N)N(c2ccccc2)C(=O)C(CC)(CC)C1=O | -3.5 | 11.9 | 2.2 | 4.4 | -8.0 | -3.8
C=C(C)CSc1nc2sc3c(c2c(=O)n1-c1ccccc1)CCN(C)C3 | -10.9 | 7.9 | -24.4 | -6.9 | -1.2 | 36.0*
Cc1cccc(N2CCN(C(C(=O)NCc3ccccc3)c3ccc(F)cc3)CC2)c1C (centres undefined) | · | -1.7 | · | 9.3 | 0.6 | ·
COc1ccc(C2CC(c3ccccc3)=NN2c2ccc(S(N)(=O)=O)cc2)cc1 (centres undefined) | -1.9 | 10.8 | 2.3 | 1.4 | 6.5 | 11.8
Cc1nc(-c2ccccc2)sc1C1(C)CC(c2ccc(OC(F)(F)F)cc2)=NO1 (centres undefined) | -2.7 | -3.7 | 3.4 | 1.3 | 18.1* | -0.1
CSc1nc2[nH]c(=O)n(O)c(=O)c2n1Cc1ccccc1 | -0.9 | 9.7 | 3.4 | 2.7 | 4.9 | -4.3
CCOc1ccc2nc(N(CCN(CC)CC)C(=O)c3ccc([N+](=O)[O-])cc3)sc2c1 | -6.7 | -0.2 | -6.3 | -2.8 | 1.7 | 44.2*
COc1cc(/C=N\NC(=O)CNC(=O)C(c2ccccc2)c2ccccc2)ccc1O | 1.7 | 0.4 | 2.8 | 6.1 | -3.7 | -4.2
CN(C)S(=O)(=O)c1ccc(C(=O)Nc2ccc(CN3CCCC3)cc2)cc1 | -5.4 | 6.1 | -18.0 | -6.6 | -7.9 | 40.7*
Cc1cc(-c2ccc(S(=O)(=O)N3CCN(C)CC3)s2)on1 | -2.1 | 35.3* | 5.0 | -8.2 | -12.8 | -9.0
Cc1cc(Oc2ccc(N)cn2)ccc1Cl | 2.8 | 31.2* | 10.6 | 23.7* | 1.3 | 8.4
Cc1nn(C)c(C)c1CN(Cc1nc(CCC(C)C)no1)C(C)C | -1.2 | 31.6* | 1.9 | 5.8 | -20.8 | 11.2
SMILES | M1 ag | M5 antag | M1 PAM | M5 ag | CHRM5 PAM | M1 antag
CCC1=NN(C(=O)c2ccc(Cl)cc2)C(O)(c2ccc(C)cc2)C1 (centres undefined) | -2.0 | -0.1 | 9.2 | 0.2 | -10.0 | -7.0
CN(C)CCCN=C(NO)c1ccc(Cl)cc1Cl | 49.9* | 5.0 | -5.8 | 11.6 | 0.2 | 7.7
Cc1ccc(C(=O)NNC(=S)NC(=O)c2ccc(Cl)cc2Cl)cc1 | 105.1* | 8.4 | -25.1 | 76.8* | -17.1 | 45.8*
Cc1cc(OC(C)C(=O)NC2CC(C)(C)NC(C)(C)C2)c2c(C)c(C)c(=O)oc2c1 (centres undefined) | -0.2 | -3.6 | 17.0 | -0.2 | 2.1 | -18.9
CCOC(=O)COc1ccc(S(=O)(=O)N2CCN(c3ccc(OC)cc3)CC2)cc1 | -5.2 | 33.3* | -11.4 | -2.7 | -14.7 | 2.9
CN(C(=O)COC(=O)c1ccc(S(=O)(=O)N2CCCCCC2)cc1)c1ccccc1 | -7.0 | 0.3 | 5.5 | -1.1 | -0.9 | -12.0
CCN(CC)CCn1c(NCc2cccc(OC)c2OC)nc2ccccc21 | -5.3 | 30.7* | 0.0 | -4.7 | -11.0 | -1.4
CC(C[N+](C)(C)C)OC(=O)C1(c2ccccc2)CCCC1 (centres undefined) | -4.5 | 42.0* | -25.7 | -21.6 | -31.7 | 92.9*
COc1ccc(Cc2c(C3CCCCC3)nc3c4ccccc4ccn23)c(C)c1 | -6.0 | 8.7 | -3.4 | 0.3 | -4.2 | -14.2
N#Cc1ccc(C(=O)NCC(c2ccco2)N2CCCCC2)cc1 (centres undefined) | -4.8 | -0.7 | -10.5 | -3.6 | -1.3 | 13.9
C[C@@H]1O[C@H](C2CCCCC2)Cc2[nH][nH]c(=O)c21 | · | -0.6 | · | 1.8 | 0.3 | ·
Cc1ccc(C2N(c3ccccc3)C(=S)N3CCCN23)cc1 (centres undefined) | -6.9 | 10.4 | -24.6 | -12.7 | -29.2 | 85.0*
O=C(O)c1ccccc1-c1c2cc(I)c(=O)c(I)c-2oc2c(I)c(O)c(I)cc12 | 278.8* | 38.2* | -25.7 | 107.0* | -20.5 | 78.0*!
NC(=O)c1ccc(NC(=O)COC(=O)c2ccccc2SCC(=O)N2CCCC2)cc1 | 5.3 | -4.4 | 26.9* | 0.2 | 1.7 | -32.8
CCOC(=O)C1CCCN(C(=O)c2cc(-c3ccco3)nc3ccccc23)C1 (centres undefined) | 25.3* | 9.8 | -5.0 | 10.7 | 4.8 | -11.6
COc1ccc(Cl)cc1C(=O)NNC(=S)NC(=O)c1cc(-c2ccc(Cl)cc2)nc2ccccc12 | -1.6 | 6.3 | 4.3 | -2.3 | 4.4 | -21.1
O=C(Nc1ccc2c(c1)N(Cc1ccccc1)C(=O)c1ccccc1S2)NC1CC1 | -0.5 | 2.1 | 1.4 | 2.2 | -2.1 | -0.8
COc1ccc(C(=O)NNC(=S)NC(=O)c2ccc(OC)cc2)cc1 | 23.4* | 12.4 | -13.4 | 19.9 | -12.8 | 11.4
